# Screening data: PubChem BioAssay, several laboratories
# Rows were chosen to be rich in hits. Some 2.3% of all compounds tested hit in one or more screens of this group.
# DNA FID counter: displaces DNA intercalator in HCV helicase counter-screen | DNA fluorescent intercalator displacement, fluorescence | inhibition, % at 7.9 µM | 290,000 compounds, 0.17% hits | AID 1845; in the data active = inhibition above about 37%;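 note: 0% = vehicle and 100% = reference compound; higher means more ethidium bromide displaced from hairpin DNA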
# TRPC4 act: opens the mouse TRPC4 cation channel. HEK293 TRPC4beta/mu-opioid, Fluo4 calcium fluorescence; active compounds read high. B-score at 10 µM. 310,000 compounds, 0.49% hits;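 active = B-score above 5 SD of library B-scores, and initial fluorescence ratio not above library mean plus 5 SD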;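 note: positive B-score marks a calcium rise read as TRPC4 activation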
# Target sequence (Q9QUQ5 whole entry, looked up): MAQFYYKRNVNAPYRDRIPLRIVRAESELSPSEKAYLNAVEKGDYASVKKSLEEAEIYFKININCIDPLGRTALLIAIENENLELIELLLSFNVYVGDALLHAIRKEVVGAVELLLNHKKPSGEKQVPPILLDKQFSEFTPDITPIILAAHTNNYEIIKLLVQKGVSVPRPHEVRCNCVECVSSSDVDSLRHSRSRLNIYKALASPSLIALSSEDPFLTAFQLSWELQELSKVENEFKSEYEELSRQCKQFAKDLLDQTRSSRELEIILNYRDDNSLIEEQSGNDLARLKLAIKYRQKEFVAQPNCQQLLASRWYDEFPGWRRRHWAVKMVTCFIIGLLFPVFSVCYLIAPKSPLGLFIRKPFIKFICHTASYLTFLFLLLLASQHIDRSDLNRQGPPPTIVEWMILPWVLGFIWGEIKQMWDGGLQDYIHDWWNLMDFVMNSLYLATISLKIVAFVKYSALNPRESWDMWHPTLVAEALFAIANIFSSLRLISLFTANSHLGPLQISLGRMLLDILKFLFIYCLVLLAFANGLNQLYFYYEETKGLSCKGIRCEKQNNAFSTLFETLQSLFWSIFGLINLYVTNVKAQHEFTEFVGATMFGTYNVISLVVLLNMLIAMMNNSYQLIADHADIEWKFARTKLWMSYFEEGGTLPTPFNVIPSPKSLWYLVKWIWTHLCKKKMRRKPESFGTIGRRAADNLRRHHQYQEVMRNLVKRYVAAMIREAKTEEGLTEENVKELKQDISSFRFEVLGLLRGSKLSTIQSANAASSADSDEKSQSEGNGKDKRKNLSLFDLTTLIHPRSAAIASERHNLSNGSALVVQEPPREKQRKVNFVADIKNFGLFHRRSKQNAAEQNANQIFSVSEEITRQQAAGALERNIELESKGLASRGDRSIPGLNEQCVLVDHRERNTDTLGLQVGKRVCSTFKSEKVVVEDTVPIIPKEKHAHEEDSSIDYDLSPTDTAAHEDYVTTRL
#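 Material: TRPC4beta and mu-opioid receptor HEK293 stable cells | Incubation: 45 min room-temperature Fluo4 loading, 110 s read | Detection: Kinetic Fluo4 calcium fluorescence | Measure: Integrated baseline-normalised fluorescence ratio, converted to per-well B score | Benchmarks: Low control buffer alone, high control maximal DAMGO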
# TRPC6 inh: mouse TRPC6 channel inhibition; HEK293-TRPC6, membrane potential dye, ACh-evoked depolarization; active compounds read low; B-score at 10 µM; 310,000 compounds, 1.1% hits; AID 2553;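 active = B-score under library mean minus 3 SD, initial fluorescence not abnormally high, positive integrated signal ratio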;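 note: B-score derived from integrated fluorescence ratio over the kinetic read; more negative B-score means stronger inhibition of depolarization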
# TRPC4 potent: allosterically enhances the mouse TRPC4 cation channel | B-score at 10 µM | HEK293 TRPC4beta/mu-opioid, DAMGO EC20, Fluo-4 Ca2+ flux; active compounds read high | 310,000 compounds, 0.42% hits | AID 2227;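 active = B-score of calcium response area above 5 SD of library B-scores, with initial fluorescence ratio within 5 SD of library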;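 note: B-score of integrated fluorescence ratio over time as area under calcium response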
# TRPC4 inh: TRPC4 (mouse) channel inhibition. Q9QUQ5. HEK293 TRPC4beta/mu-opioid, DAMGO-evoked Fluo4 calcium flux; active compounds read low. B-score at 10 µM. 300,000 compounds, 0.39% hits;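 active = B-score over 3 SD under the library average, no early fluorescence shift, positive overall ratio signal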
#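 Signal: kinetic Fluo4 fluorescence imaging of calcium influx. Material: stable TRPC4beta/mu-opioid receptor HEK293 cells. Probe or stimulus: DAMGO in two steps, submaximal then maximal.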
# TRPC6 act: activates the mouse TRPC6 cation channel | Q61143 | HEK293-TRPC6 membrane potential dye fluorescence; active compounds read high | B-score at 10 µM | 310,000 compounds, 0.13% hits;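 active = B-score of the integrated fluorescence ratio above library mean plus 3 SD, and starting fluorescence ratio within library mean plus 5 SD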;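 note: higher score means more depolarization so channel activation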
# TRPC4 sel inh 2: second check of whether TRPC6 inhibitors also affect mouse TRPC4 | AID 2776 | inhibition, % at 10 µM | HEK293 TRPC4/MOR, membrane potential dye fluorescence; channel activated by saturating DAMGO dose | 920 compounds, 42% hits | shares compounds with TRPC6 inh;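 active = compounds whose fluorescence signal differed from control wells by over 3 SD, either direction, in both duplicate plates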
# TRPC4 spec: selectivity of TRPC6 inhibitors: effect on mouse TRPC4; shares compounds with TRPC6 inh; HEK293 TRPC4/mu-opioid, membrane potential fluorescence; 920 compounds, 61% hits; activity change, negative = inhibition, % at 10 µM;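 active = rise or fall in signal beyond 3 SD of buffer-only wells in both replicate plates, either sign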;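 note: integrated kinetic ratio of fluorescence range over baseline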
# HEK293 MPD ctr 2-1: parental HEK293 nonspecific activity of TRPC6 inhibitors, second screen. parental HEK293 membrane potential dye fluorescence; maximal acetylcholine challenge after compound addition. AID 2779. shares compounds with TRPC6 inh. signal change vs control, % at 10 µM. 920 compounds, 31% hits;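 active = membrane potential signal moving either way by over 3 SD of the maximum-effect control, in both duplicate plates, meaning non-specific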
# HEK293 MPD ctr-1: counter-screen for TRPC6 inhibitors: effect in parental HEK293 cells; shares compounds with TRPC6 inh; membrane potential signal change, % at 10 µM; 920 compounds, 60% hits; parental HEK293 membrane potential dye fluorescence;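 active = membrane potential signal shifting up or down by more than 3 SD of buffer-only wells, on both duplicate plates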
# HEK293 MPD ctr-2: counter-screen for TRPC6 modulators: effect in parental HEK293 cells; shares compounds with TRPC6 inh; AID 488924; membrane potential dye fluorescence; membrane potential signal change, % at 10 µM; 2,400 compounds, 51% hits;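 active = membrane potential signal moves up or down beyond 5 SD from buffer-only wells, on both duplicate plates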
# HEK293 MPD ctr 2-2: parental HEK293 nonspecific activity of TRPC6 modulators, second screen; 2,400 compounds, 14% hits; AID 488926; shares compounds with TRPC6 inh; membrane potential dye fluorescence; after compound, maximal acetylcholine stimulation; inhibition, % at 10 µM;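 active = membrane potential signal drops by more than 5 SD from the mean control signal, in both duplicate plates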;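 note: plate controls were acetylcholine ECmax control wells for no effect and buffer only wells for full effect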
# TRPC4/MOR mod: tests whether TRPC6 modulators also affect mouse TRPC4 | HEK293 TRPC4/mu-opioid, membrane potential fluorescence | shares compounds with TRPC6 inh | 2,400 compounds, 69% hits | percent change from control (negative = decrease, positive = increase), % at 10 µM;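 active = membrane potential signal moved up or down beyond 5 SD of buffer control wells, in both duplicate plates, actives on both sides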;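 note: plate controls were assay buffer wells for no effect and DAMGO maximal-effect wells for full effect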
# TRPC4 ctr inh 2: mouse TRPC4 off-target activity of TRPC6 modulators, second screen. AID 488928. shares compounds with TRPC6 inh. inhibition, % at 10 µM. 2,400 compounds, 55% hits. HEK293 TRPC4/mu-opioid, membrane potential dye fluorescence; stimulated with maximal-effect DAMGO;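 active = drop in membrane potential signal beyond 5 SD of the control wells in both duplicate plates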;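 note: TRPC4 counter screen for TRPC6 hits run under conditions tuned for TRPC6 not TRPC4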
# TRPC6 block conf: confirmation of mouse TRPC6 inhibitors; shares compounds with TRPC6 inh; HEK293-TRPC6, membrane potential dye, ACh-evoked depolarization; inhibition, % at 10 µM; 3,300 compounds, 43% hits;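 active = fluorescence ratio falls more than 5 SD below the full-stimulation control mean, in both duplicate runs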;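 note: integrated fluorescence ratio of peak minus minimum over baseline after agonist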
# TRPC6 act confirm: confirmation of mouse TRPC6 activators; shares compounds with TRPC6 inh; HEK293-TRPC6 membrane potential dye fluorescence, FDSS; activation, % at 10 µM; 2,800 compounds, 11% hits;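 active = ratio signal rise beyond 5 SD above unstimulated control wells' mean, seen in both duplicate runs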;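 note: plate controls were buffer EC0 wells for no effect and acetylcholine ECmax response for full effect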
# The depositor's hits bear a star; i = inactive; . = not tested or not shown.
SMILES,DNA FID counter,TRPC4 act,TRPC6 inh,TRPC4 potent,TRPC4 inh,TRPC6 act,TRPC4 sel inh 2,TRPC4 spec,HEK293 MPD ctr 2-1,HEK293 MPD ctr-1,TRPC6 block conf,TRPC6 act confirm,others
Cc1c(F)cccc1NS(=O)(=O)c1ccc2c(c1)c(C)cc(=O)n2C,-22.2,i,-6.85*,i,i,i,i,i,i,i,i,i,
C=CCNc1nnc(SCC(=O)N2CCC(C(N)=O)CC2)s1,.,i,i,i,i,i,.,.,.,.,.,.,
[N-]=[N+]=NCCN1CCN(CCc2ccccc2)CCC1=O,-15.3,i,i,i,i,i,.,.,.,.,.,.,
CC(C)(NC(=O)c1ccccc1)c1nc2ccccc2s1,.,i,i,i,i,i,.,.,.,.,.,.,
Cc1noc(C)c1COC(=O)c1cccnc1Cl,-1.5,i,i,i,i,i,.,.,.,.,.,.,
CN1CCc2c(sc3c2c(=O)n(-c2cccc(Cl)c2)c2nncn32)C1,-1.4,i,-5.52*,i,i,i,.,.,.,.,i,i,HEK293 MPD ctr-2=i;HEK293 MPD ctr 2-2=i;TRPC4/MOR mod=7.0%*;TRPC4 ctr inh 2=i
CCOC(=O)c1cc(CC)sc1NC(=O)COC(=O)C1CCC1,-27.9,i,i,i,i,i,.,.,.,.,.,.,
Cc1oc2c(CN3CCCCC3)c(O)ccc2c(=O)c1-c1ccc(Cl)cc1,0.6,i,i,i,i,i,.,.,.,.,.,.,
CN(Cc1ccco1)S(=O)(=O)c1cc(F)ccc1CN1C(=O)c2cccnc2C1=O,-21.4,i,i,i,i,i,.,.,.,.,.,.,
O=C(CCNS(=O)(=O)c1ccccc1)Nc1ccccc1,-0.5,i,i,i,i,i,.,.,.,.,.,.,
O=C(Oc1ccc(F)c(F)c1)c1ccc2c(=O)n3c(nc2c1)CCC3,.,i,-5.11*,i,i,i,.,.,.,.,i,i,HEK293 MPD ctr-2=i;HEK293 MPD ctr 2-2=i;TRPC4/MOR mod=i;TRPC4 ctr inh 2=i
O=C(NCC(=O)N1CCOCC1)c1ccccc1,-2.9,i,i,i,i,i,.,.,.,.,.,.,
COP(=O)(OC)c1nc(-c2ccc([N+](=O)[O-])cc2)oc1N1CCCCC1,-23.7,i,-7.1*,i,i,19.4*,.,.,.,.,84.5%*,229.5%*,HEK293 MPD ctr-2=618.5%*;HEK293 MPD ctr 2-2=198.0%*;TRPC4/MOR mod=120.0%*;TRPC4 ctr inh 2=51.0%*
Cc1ccccc1NC(=O)CN1CCOCC1,-0.1,i,i,i,i,13.5*,.,.,.,.,i,i,HEK293 MPD ctr-2=i;HEK293 MPD ctr 2-2=i;TRPC4/MOR mod=i;TRPC4 ctr inh 2=i
CC(C)Cc1ccc(C2=CSC3=NCCN23)cc1,.,i,-5.82*,i,i,i,.,.,.,.,48.5%*,.,HEK293 MPD ctr-2=94.5%*;HEK293 MPD ctr 2-2=i;TRPC4/MOR mod=i;TRPC4 ctr inh 2=55.0%*
CCOC(=O)c1c(NC(=O)CSc2nnc(C)s2)sc2c1CCN(C)C2,-7.9,i,-5.81*,i,i,i,.,.,.,.,i,i,HEK293 MPD ctr-2=-65.0%*;HEK293 MPD ctr 2-2=i;TRPC4/MOR mod=-15.5%*;TRPC4 ctr inh 2=i
CN(C)CCCN(C(=O)c1ccc2ccccc2c1)c1nc2cc3c(cc2s1)OCO3,30.3,i,i,i,i,i,.,.,.,.,.,.,
CC(C)OC(=O)c1cccnc1SCc1cc(=O)n2ccccc2n1,-9.1,i,-6.05*,i,i,i,.,.,.,.,i,.,HEK293 MPD ctr-2=i;HEK293 MPD ctr 2-2=i;TRPC4/MOR mod=i;TRPC4 ctr inh 2=i
Cc1ccc(S(=O)(=O)NNc2nc3ccccc3nc2C(F)(F)F)cc1,-3.4,i,-6.99*,i,i,i,i,i,i,i,i,i,
Cc1ccc(C)c(N2CCN(CCCNC(=O)CCn3c(=O)c4cccn4c4cccnc43)CC2)c1,5.8,i,i,i,i,i,.,.,.,.,.,.,
O=C(COC(=O)CNC(=O)c1ccc(Cl)cc1Cl)NC(=O)NC1CCCCC1,.,i,i,i,i,i,.,.,.,.,.,.,
N#CCOC(=O)[C@H](Cc1ccccc1)N1C(=O)c2ccccc2C1=O,-16.5,i,-7.13*,i,i,i,i,-0.7%*,i,i,i,i,
O=S(=O)(Nc1nc2ccccc2nc1Nc1ccc(N2CCOCC2)cc1)c1cc(Cl)ccc1Cl,-2.9,i,-6.7*,i,i,i,78.0%*,-10.4%*,i,-241.0%*,i,i,
COC(=O)c1ccc2c(c1)C(C)(C)C(/C=C/c1ccc(OC)c(OC)c1OC)=[N+]2C,-36.7,i,-9.55*,i,i,i,.,.,.,.,71.5%*,i,HEK293 MPD ctr-2=-179.0%*;HEK293 MPD ctr 2-2=88.0%*;TRPC4/MOR mod=-190.5%*;TRPC4 ctr inh 2=55.5%*
